Experimental data published in ChEMBL document CHEMBL4138255, “Discovery of a Slow Tight Binding LPA1 Antagonist (ONO-0300302) for the Treatment of Benign Prostatic Hyperplasia” (ACS Med Chem Lett, 2017).
Blank lines part the entries; values can stand above or below the compound they belong to. Activity calls are given as the source filed them. The calls are words filed in the database; no cut-off is given here.

Key:
[1] = biological target: T1, Lysophosphatidic acid receptor 1 (Homo sapiens, UniProt Q92633); test: Binding affinity to recombinant human LPA1 expressed in CHO cell membranes measured after 0.5 hrs by scintillation counting method; conditions: for Bmax: tested as the 3H-labelled form
[2] = biological target: T1, Lysophosphatidic acid receptor 1; test: Binding affinity to recombinant human LPA1 expressed in CHO cell membranes measured after 4 hrs by scintillation counting method; conditions: for Bmax: tested as the 3H-labelled form
[3] = biological target: T1, Lysophosphatidic acid receptor 1; test: Binding affinity to recombinant human LPA1 expressed in CHO cell membranes measured after 1 hr by scintillation counting method; conditions: for Bmax: tested as the 3H-labelled form
[4] = biological target: T1, Lysophosphatidic acid receptor 1; test: Binding affinity to recombinant human LPA1 expressed in CHO cell membranes measured after 2 hrs by scintillation counting method; conditions: for Bmax: tested as the 3H-labelled form
[5] = biological target: T1, Lysophosphatidic acid receptor 1; test: Antagonist activity at recombinant human LPA1 expressed in CHO cells assessed as reduction in LPA-induced intracellular calcium level pretreated followed by LPA addition by Fura-2-AM dye based fluorescence assay; assay type: functional, cell-based
Procedure, shortened: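 LPA-induced Ca²⁺ mobilization in CHO cells stably expressing the LPA1 receptor, with 10 min incubation. IC50 was obtained by nonlinear regression of 4-point dose–response curves, with 95% confidence intervals.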

[6] = Half life in human microsomes in presence of NADPH; assay type: ADME, Microsome
[7] = Half life in rat microsomes in presence of NADPH; assay type: ADME, Microsome
[8] = biological target: T1, Lysophosphatidic acid receptor 1; test: Binding affinity to recombinant human LPA1 expressed in CHO cell membranes measured after 2 hrs at room temperature by scintillation counting method
[9] = biological target: T1, Lysophosphatidic acid receptor 1; test: Binding affinity to recombinant human LPA1 expressed in CHO cell membranes measured after 2 hrs at 37 degC by scintillation counting method
[10] = biological target: T1, Lysophosphatidic acid receptor 1; test: Binding affinity to recombinant human LPA1 expressed in CHO cell membranes measured after 2 hrs at 4 degC by scintillation counting method
[11] = Total clearance in rat at 1 mg/kg, iv; assay type: ADME, organism-based; conditions: in vivo
Canis familiaris [12] = test: Inhibition of LPA-induced increase of intraurethral pressure in dog at 1 to 3 mg/kg, po measured up to 24 hrs; assay type: functional, organism-based; conditions: Canis lupus familiaris
Procedure, shortened: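 Conscious dogs were dosed orally at 1 or 3 mg/kg. LPA (300 μg/kg i.v.) was injected at 0.5, 1, 2, 4, 6, 9, 12 and 24 h, and intraurethral pressure was measured in conscious animals. Response was expressed as % of each dog's predose (0 h) IUP.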

Rattus norvegicus [13] = test: Inhibition of LPA-induced increase of intraurethral pressure in rat at 3 mg/kg, po measured up to 12 hrs relative to control; assay type: functional
Procedure, shortened: (§1)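 Conscious rats were given compound or vehicle (20% STPG) orally, 3 mg/kg. At 1, 3, 6, 9, 12, 18 or 24 h, LPA (300 μg/kg) was injected i.v. and intraurethral pressure was measured under short-term anesthesia. Inhibition was calculated versus vehicle. ID50 was determined from oral dose–response at 1 h.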

[14] = biological target: Lysophosphatidic acid receptor 1 (Rattus norvegicus) (UniProt P61794); test: Antagonist activity at LPA1 in CD(SD)IGS rat urethra assessed as inhibition of LPA-induced urethra contraction at 1 uM pretreated for 30 mins prior to LPA addition followed by compound washout every 10 minutes for 2 times and subsequent LPA stimulation; assay type: functional
Procedure, shortened: (§2)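 Isolated rat urethra. Contraction to 10 μM LPA was recorded as 100% control. Medium was exchanged, then 1 μM test compound was added for 30 min and contraction to 10 μM LPA recorded. Tissue was washed with compound-free medium three times every 10 min before each LPA re-challenge, two wash-out rounds. Expressed as % inhibition, mean ± SD, n = 3.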

[15] = biological target: Lysophosphatidic acid receptor 1 (Rattus norvegicus) (UniProt P61794); test: Antagonist activity at LPA1 in CD(SD)IGS rat urethra assessed as inhibition of LPA-induced urethra contraction at 1 uM pretreated for 30 mins followed by LPA addition; assay type: functional; procedure, shortened: as §2
Rattus norvegicus [16] = test: Inhibition of LPA-induced increase of intraurethral pressure in po dosed rat measured after 1 hr; assay type: functional; conditions: for ED50: read-out: ID50 (the source's name); procedure, shortened: as §1
Rattus norvegicus [17] = test: Inhibition of LPA-induced increase of intraurethral pressure in rat at 3 mg/kg, po measured at 18 hrs relative to control; assay type: functional; procedure, shortened: as §1
Canis familiaris [18] = test: Inhibition of LPA-induced increase of intraurethral pressure in dog at 1 mg/kg, po measured after 24 hrs relative to control; assay type: functional; conditions: Canis lupus familiaris
[19] = biological target: T1, Lysophosphatidic acid receptor 1; test: Antagonist activity at recombinant human LPA1 expressed in CHO cell […] pretreated for 24 hrs prior to Fura-2-AM dye addition for 1 hr followed by LPA stimulation measured after 3 mins by fluorescence assay; assay type: functional, cell-based
Procedure, shortened: (§3)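 Ca²⁺ mobilization in CHO cells stably expressing LPA1. Compound was added at cell seeding and incubated 24 h, and was held at the same concentration through Ca²⁺-indicator loading and LPA stimulation. In the wash-out variant, compound was removed before LPA stimulation. IC50 was obtained with 95% confidence intervals.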

[20] = biological target: T1, Lysophosphatidic acid receptor 1; test: Antagonist activity at recombinant human LPA1 expressed in CHO cell […] pretreated for 24 hrs prior to Fura-2-AM dye addition for 1 hr followed by compound washout and subsequent LPA stimulation measured after 3 mins by fluorescence assay; assay type: functional, cell-based; procedure, shortened: as §3
Rattus norvegicus [21] = test: Inhibition of LPA-induced increase of intraurethral pressure in rat at 3 mg/kg, po measured after 6 hrs relative to control; assay type: functional; procedure, shortened: as §1
Rattus norvegicus [22] = test: Inhibition of LPA-induced increase of intraurethral pressure in rat at 3 mg/kg, po measured after 3 hrs relative to control; assay type: functional; procedure, shortened: as §1
Rattus norvegicus [23] = test: Inhibition of LPA-induced increase of intraurethral pressure in po dosed rat measured after 6 hrs; assay type: functional; procedure, shortened: as §1
Rattus norvegicus [24] = test: Inhibition of LPA-induced increase of intraurethral pressure in rat at 3 mg/kg, po measured after 1 hr relative to control; assay type: functional; procedure, shortened: as §1

Sequence of Lysophosphatidic acid receptor 1 (Rattus norvegicus) (P61794 whole entry): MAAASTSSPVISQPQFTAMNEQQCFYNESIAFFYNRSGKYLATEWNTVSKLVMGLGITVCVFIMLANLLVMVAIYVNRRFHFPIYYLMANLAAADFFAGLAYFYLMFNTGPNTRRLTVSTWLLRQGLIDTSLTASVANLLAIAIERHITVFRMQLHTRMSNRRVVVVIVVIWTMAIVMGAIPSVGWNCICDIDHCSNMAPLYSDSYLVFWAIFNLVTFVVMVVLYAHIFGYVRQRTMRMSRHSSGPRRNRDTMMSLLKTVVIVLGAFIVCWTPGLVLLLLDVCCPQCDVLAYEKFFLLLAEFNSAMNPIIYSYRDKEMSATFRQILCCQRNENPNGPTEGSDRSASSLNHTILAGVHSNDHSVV
T1 sequence (Q92633 whole entry): as the sequence (P61794 whole entry) above, with A4I, S8I, Q22P, Y40H, V61I, D193E, H194N, V269I, N331S, N335T counted along it

- IC50 [5]: 32 nM
Compound: COc1cc([C@@H](O)[C@@H](CCCc2ccccc2)Cn2ccc(CC(=O)O)n2)cc(OC)c1C

- IC50 [5]: 120 nM
Compound: COc1cc([C@@H](O)[C@@H](CCCc2ccccc2)Cn2ccc(C(=O)O)c2)cc(OC)c1C

- IC50 [5]: 180 nM
Compound: COc1cc([C@@H](O)[C@@H](CCCc2ccccc2)Cn2cnc(CC(=O)O)c2)cc(OC)c1C

- IC50 [5]: 40 nM
Compound: COc1cc([C@@H](O)[C@@H](CCCc2ccccc2)Cn2ccc(CCC(=O)O)n2)cc(OC)c1C

- IC50 [5]: 30 nM
Compound: COc1cc([C@@H](O)[C@@H](CCCc2ccccc2)Cn2cc(CC(=O)O)cn2)cc(OC)c1C

- IC50 [5]: 22 nM
Compound: COc1cc([C@@H](O)[C@@H](CCCc2ccccc2)Cn2ccc(CCC(=O)O)c2)cc(OC)c1C

- IC50 [5]: 34 nM
Compound: COc1cc([C@@H](O)[C@@H](CCCc2ccccc2)Cn2cc(CCC(=O)O)cn2)cc(OC)c1C

- half-life [6]: 0.817 h
- clearance [11]: 50.1 mL/min/kg
- half-life [7]: < 0.25 h
- IC50 [5]: 13 nM
Compound: COc1cc([C@@H](O)[C@@H](CCCc2ccccc2)Cn2ccc(CC(=O)O)c2)cc(OC)c1C
- inhibition (INH) (Rattus norvegicus [23]): 33%
- ED50 (Rattus norvegicus [16]): 0.6 mg/kg
- inhibition (Rattus norvegicus [24]): Active
- inhibition in vivo at 3 mg/kg (Rattus norvegicus [21]): 33%

The remaining lines, values behind:

Compound: [3H]C(CN(Cc1ccc(CC(=O)O)cc1)C(=O)c1cc(OC)c(C)c(OC)c1)C([3H])c1ccccc1 (stereo not given)
- Kd [1]: 8.12 nM
- Kd [2]: 10.2 nM
- Kd [3]: 6.54 nM
- Kd [4]: 5.96 nM

Compound: COc1cc(C(=O)N(C/C=C/c2ccccc2)Cc2ccc(CC(=O)O)cc2)cc(OC)c1C
- half-life [6]: 2.72 h
- half-life [7]: > 3.33 h
- IC50 [5]: > 1000 nM

Compound: [3H]C(C(=O)O)C([3H])c1ccn(C[C@H](CC2Cc3ccccc3C2)[C@H](O)c2cc(OC)c(C)c(OC)c2)c1 (stereo not given in full)
- Kd [8]: 0.74 nM
- Kd [1]: 2.34 nM
- Kd [2]: 0.49 nM
- Kd [3]: 1.26 nM
- Kd [9]: 0.34 nM
- Kd [4]: 0.74 nM
- Kd [10]: 22.5 nM

Compound: COc1cc([C@@H](O)[C@@H](CC2Cc3ccccc3C2)Cn2ccc(CC(=O)O)c2)cc(OC)c1C
- half-life [6]: 1.08 h
- clearance [11]: 19.2 mL/min/kg
- half-life [7]: 0.567 h
- inhibition (Canis familiaris [12]): Active
- inhibition in vivo at 3 mg/kg (Rattus norvegicus [13]): 52%
- IC50 [5]: 61 nM

Compound: COc1cc([C@@H](O)[C@@H](CCCc2ccccc2)Cc2ccc(CC(=O)O)cc2)cc(OC)c1C
- inhibition [14]: Active
- inhibition [15]: Active
- inhibition (Rattus norvegicus [16]): Dose-dependent effect
- ED50 (Rattus norvegicus [16]): 0.97 mg/kg
- IC50 [5]: 61 nM

Compound: COc1cc([C@@H](O)[C@@H](CCCc2ccccc2)Cn2nc(C)c(CC(=O)O)c2C)cc(OC)c1C
- IC50 [5]: 520 nM

Compound: COc1cc(C(=O)N(CCCc2ccccc2)Cc2ccc(CC(=O)O)cc2)cc(OC)c1C
- inhibition [14]: inactive
- inhibition [15]: Active
- Bmax [1]: 3420 cpm
- Bmax [2]: 2740 cpm
- Bmax [3]: 3560 cpm
- Bmax [4]: 2450 cpm

Compound: COc1cc([C@@H](O)[C@@H](CC2Cc3ccccc3C2)Cn2ccc(CCC(=O)O)c2)cc(OC)c1C
- inhibition in vivo at 3 mg/kg (Rattus norvegicus [17]): 47%
- half-life [6]: 1.32 h
- Bmax ([8]; tested as the 3H-labelled form): 942 cpm
- clearance [11]: 20.5 mL/min/kg
- half-life [7]: 0.25 h
- inhibition in vivo at 1 mg/kg (Canis familiaris [18]): 30%
- inhibition (Canis familiaris [12]): Active
- Bmax [1]: 974 cpm
- Bmax [2]: 956 cpm
- Bmax [3]: 973 cpm
- IC50 [19]: 0.16 nM
- IC50 [20]: 0.19 nM
- Bmax ([9]; tested as the 3H-labelled form): 1110 cpm
- Bmax [4]: 942 cpm
- IC50 [5]: 86 nM
- Bmax ([10]; tested as the 3H-labelled form): 1030 cpm

Compound: COc1cc([C@@H](O)[C@@H](CCCc2cccs2)Cn2ccc(CC(=O)O)c2)cc(OC)c1C
- half-life [6]: 1.37 h
- half-life [7]: < 0.25 h
- inhibition (Rattus norvegicus [21]): inactive
- inhibition in vivo at 3 mg/kg (Rattus norvegicus [22]): 70%
- IC50 [5]: 29 nM

Compound: COc1cc([C@@H](O)[C@@H](CCCc2ccsc2)Cn2ccc(CCC(=O)O)c2)cc(OC)c1C
- half-life [6]: 1.1 h
- half-life [7]: < 0.25 h
- inhibition (Rattus norvegicus [21]): inactive
- inhibition in vivo at 3 mg/kg (Rattus norvegicus [22]): 70%
- IC50 [5]: 38 nM

Compound: COc1cc([C@@H](O)[C@@H](CCCc2cccs2)Cn2ccc(CCC(=O)O)c2)cc(OC)c1C
- half-life [6]: 1.25 h
- half-life [7]: < 0.25 h
- inhibition (Rattus norvegicus [21]): inactive
- inhibition in vivo at 3 mg/kg (Rattus norvegicus [22]): 70%
- IC50 [5]: 45 nM

Compound: COc1cc([C@@H](O)[C@@H](CCCc2ccsc2)Cn2ccc(CC(=O)O)c2)cc(OC)c1C
- half-life [6]: 1 h
- clearance [11]: 16.4 mL/min/kg
- half-life [7]: < 0.25 h
- inhibition in vivo at 3 mg/kg (Rattus norvegicus [24]): 75%
- inhibition in vivo at 3 mg/kg (Rattus norvegicus [21]): 23%
- IC50 [5]: 23 nM

Compound: COc1cc(C(=O)C(CCCc2ccccc2)Cc2ccc(CC(=O)O)cc2)cc(OC)c1C (stereo not given)
- IC50 [5]: 460 nM
